Data from PubChem BioAssay.
Activity calls are given as the source filed them.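 The calls were made as follows, unless noted: active = Her2 level under about 52% in both replicate screens, with viability over 70% of control (limit read from the data); inconclusive = Her2 under the limit in one screen only, or viability under 70%; inactive = Her2 level above the set limit.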

What was measured:
[1] = reducers of endogenous Her2 protein level, primary screen, SKBR3 breast tumor cells, AlphaScreen, ATP viability (AID 461); details: 18-24 h, measured here: SKBR3 viability, ATP luminescence, at 10 µM;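 as to Her2 level: lower value means less Her2 protein in the cells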;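 as to viability: percent of carrier control wells set as 100% viability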
[2] = target: Receptor tyrosine-protein kinase erbB-2 (Homo sapiens) (UniProt P04626); test: as above; details: 18-24 h, at 10 µM, stronger effect = lower value
[3] = SK-BR-3 cell growth inhibitors, pilot screen, 24 h, human (AID 572;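 active = viability at or below 10% of carrier control in both of two separate runs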;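 also: compound exposure lasted between 18 and 24 h rather than exactly 24 h; 100% = carrier-treated control wells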); details: SK-BR-3 viability, CellTiter-Glo luminescence, at 10 µM, stronger effect = lower value
[4] = HUVEC growth inhibition – cell-based, human, primary screen (AID 575;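 active = viability at or below 30% in both replicate assays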;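 also: 100% = median of untreated cell wells with 0.1% DMSO on each plate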); details: HUVEC proliferation, CellTiter-Glo luminescence, 72 h; at 10 µM; stronger effect = lower value
Procedure, shortened: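 Timing: 72 h treatment at 37 °C; material: HUVEC primary cells; technique: CellTiter-Glo luminescence measuring cellular ATP; controls: vehicle and MePR control wells; measure: percent of median DMSO-control luminescence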

[5] = growth inhibitors of H69AR lung tumor, primary screen, human, duplicate replicates (AID 580;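 active = viability at or under a set limit in both replicates, limit being median viability minus 3 SD, cut at about 48% in these data, passing the limit was not always enough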;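 also: 100% = mean luminescence of untreated wells and 0% = no signal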); details: H69AR lung tumor cells viability, ATP luminescence, 72 h; at 10 µM; stronger effect = lower value
[6] = reversal of MRP1-mediated doxorubicin resistance, pilot screen, H69AR cells, doxorubicin co-treatment (AID 601;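 active = viability loss from added drug above about 55%, and viability with drug at most 40%, in both replicates, limit read from the data, passing the limit was not always enough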); details: CellTiter-Glo, 72 h, at 10 µM; for differential viability (reversal): stronger effect = higher value
[7] = 384-well plate pilot, post-Golgi transport modulator project, inhibition of yeast transport mutant growth (AID 636; in the data active = inhibition above about 31%); details: absorbance 615 nm, about 18 h, stronger effect = higher value
[8] = growth suppression of yeast trafficking mutant, preliminary HTS, modulators of trafficking downstream of Golgi apparatus project, 1536-format plate, OD 615 nm (AID 637; in the data active = inhibition above about 30%); details: yeast transport mutant growth, absorbance 615 nm, 18 h; stronger effect = higher value
[9] = H69AR cells + 2 uM doxorubicin, measured here: viability with 2 uM doxorubicin, stronger effect = lower value
[10] = H69AR cells, compound alone cytotoxicity

Chain of Receptor tyrosine-protein kinase erbB-2 (Homo sapiens) (P04626 whole entry, looked up): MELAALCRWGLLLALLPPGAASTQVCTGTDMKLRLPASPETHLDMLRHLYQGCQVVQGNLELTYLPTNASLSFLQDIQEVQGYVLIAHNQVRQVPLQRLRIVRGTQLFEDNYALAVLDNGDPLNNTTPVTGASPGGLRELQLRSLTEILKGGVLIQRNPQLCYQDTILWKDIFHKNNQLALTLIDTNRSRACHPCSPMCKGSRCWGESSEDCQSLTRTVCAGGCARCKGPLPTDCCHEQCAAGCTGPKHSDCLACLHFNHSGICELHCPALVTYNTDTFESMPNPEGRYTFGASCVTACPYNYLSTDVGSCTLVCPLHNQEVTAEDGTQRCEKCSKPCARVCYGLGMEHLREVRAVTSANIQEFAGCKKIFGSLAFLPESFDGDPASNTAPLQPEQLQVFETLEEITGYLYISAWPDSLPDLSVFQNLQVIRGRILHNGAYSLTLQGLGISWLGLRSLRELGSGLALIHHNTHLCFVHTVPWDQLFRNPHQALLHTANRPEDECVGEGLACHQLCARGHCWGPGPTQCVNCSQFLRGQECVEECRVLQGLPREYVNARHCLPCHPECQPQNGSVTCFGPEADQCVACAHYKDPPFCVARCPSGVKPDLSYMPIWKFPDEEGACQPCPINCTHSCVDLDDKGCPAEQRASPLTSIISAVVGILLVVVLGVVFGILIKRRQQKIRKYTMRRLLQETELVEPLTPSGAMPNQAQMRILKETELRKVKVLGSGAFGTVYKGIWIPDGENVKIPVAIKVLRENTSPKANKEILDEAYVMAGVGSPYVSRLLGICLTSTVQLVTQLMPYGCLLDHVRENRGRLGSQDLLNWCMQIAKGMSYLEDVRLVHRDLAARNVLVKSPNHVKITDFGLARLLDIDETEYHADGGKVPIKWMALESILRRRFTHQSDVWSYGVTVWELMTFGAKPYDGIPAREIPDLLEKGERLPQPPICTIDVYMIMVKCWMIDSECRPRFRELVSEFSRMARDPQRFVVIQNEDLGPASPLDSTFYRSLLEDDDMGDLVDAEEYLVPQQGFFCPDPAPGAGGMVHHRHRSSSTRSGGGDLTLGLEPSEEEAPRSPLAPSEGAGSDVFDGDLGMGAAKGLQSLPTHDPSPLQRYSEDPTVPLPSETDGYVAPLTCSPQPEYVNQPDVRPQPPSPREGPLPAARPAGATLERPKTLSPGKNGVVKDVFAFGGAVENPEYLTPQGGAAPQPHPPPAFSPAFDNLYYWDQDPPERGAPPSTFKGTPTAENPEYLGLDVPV

| SMILES | viability [1] | Her2 level [2] | viability [3] | viability [4] | viability [5] | differential viability (reversal) ([6]; H69AR cells + 2 uM doxorubicin) | viability [6, 9] | viability [6, 10] | inhibition [7] | inhibition [8] |
| --- | --- | --- | --- | --- | --- | --- | --- | --- | --- | --- |
| CCN(CC)c1ccc(NC(=O)c2cncc(Br)c2)cc1 | 97.5% | 91% (inactive) | 97.5% (inactive) | 76.2% (inactive) | 79.9% (inactive) | -25.4% (inactive) | 105% | 79.9% | -4.47% (inactive) | 3.77% (inactive) |
| O=C(CN(Cc1ccco1)C(=O)CNS(=O)(=O)c1ccc(F)cc1)NCCc1ccccc1 | 78% | 91.5% (inactive) | 78% (inactive) | 85.8% (inactive) | 91.9% (inactive) | 0.9% (inactive) | 91% | 91.9% | -6.35% (inactive) | -2.79% (inactive) |
| COCCN1C(=O)c2oc3c(C)cc(C)cc3c(=O)c2C1c1cccc(O)c1 (stereo not given) | 101% | 89.5% (inactive) | 101% (inactive) | 102% (inactive) | 88.1% (inactive) | -2.81% (inactive) | 90.9% | 88.1% | -5.26% (inactive) | -3.23% (inactive) |
| COc1ccc(Cn2c(-c3ccco3)nc3oc4ccccc4c(=O)c3c2=O)cc1 | 87.5% | 92.5% (inactive) | 87.5% (inactive) | 101% (inactive) | 98.2% (inactive) | 14.2% (inactive) | 84% | 98.2% | -0.67% (inactive) | 6.45% (inactive) |
| O=C(O)c1cc(-c2ccccc2Cl)n[nH]1 | 92% | 93.5% (inactive) | 92% (inactive) | 95.6% (inactive) | 81% (inactive) | 1.79% (inactive) | 79.2% | 81% | -2.34% (inactive) | 2.38% (inactive) |
| Cn1c(C(=O)N2CCCC(C(=O)NCCCc3ccccc3)C2)cc2sccc21 (stereo not given) | 98% | 83.5% (inactive) | 98% (inactive) | 80.9% (inactive) | 82.3% (inactive) | -16.3% (inactive) | 98.7% | 82.3% | -1.28% (inactive) | -1.17% (inactive) |
| COc1ccc(C(=O)N(CCCO)Cc2cc3c(C)ccc(C)c3[nH]c2=O)cc1OC | 90.5% | 95% (inactive) | 90.5% (inactive) | 113% (inactive) | 95.1% (inactive) | 12.2% (inactive) | 82.9% | 95.1% | -5.06% (inactive) | 2.46% (inactive) |
| Cn1c(=O)c2c(nc(NCCCO)n2C/C=C/c2ccccc2)n(C)c1=O | 73.5% | 70.5% (inactive) | 73.5% (inactive) | 85.7% (inactive) | 83.2% (inactive) | -14.8% (inactive) | 98% | 83.2% | -4.08% (inactive) | -0.17% (inactive) |
| CCN(CC)Cc1csc(C(N)=O)c1 | 108% | 107% (inactive) | 108% (inactive) | 104% (inactive) | 98.1% (inactive) | 5.04% (inactive) | 93.1% | 98.1% | -1.22% (inactive) | 0.32% (inactive) |
| CC(=O)NCCOc1cccc(OCCNC(C)=O)c1 | 94.5% | 122% (inactive) | 94.5% (inactive) | 103% (inactive) | 86.3% (inactive) | -5.34% (inactive) | 91.7% | 86.3% | 2.67% (inactive) | -3.17% (inactive) |
| COc1cccc(/C=N/n2c(C)nc3ccccc32)c1OC | 91% | 93.5% (inactive) | 91% (inactive) | 52.1% (inactive) | 91.9% (inactive) | 3.66% (inactive) | 88.3% | 91.9% | -2.4% (inactive) | -6.35% (inactive) |
| CCOC(=O)C1C2C=CC3(CN(c4cccc(Cl)c4)C(=O)C13)O2 (stereo not given) | 86% | 80% (inactive) | 86% (inactive) | 91.2% (inactive) | 97.5% (inactive) | 1.17% (inactive) | 96.3% | 97.5% | -4.4% (inactive) | 0.17% (inactive) |
| COc1ccccc1NC(=O)C1CC(=O)N(c2ccc(F)cc2)C1 (stereo not given) | 99% | 144% (inactive) | 99% (inactive) | 109% (inactive) | 97.3% (inactive) | 8.91% (inactive) | 88.4% | 97.3% | 0.53% (inactive) | 19.2% (inactive) |
| CCCNC(=O)c1ccccc1NC(=O)CN(c1ccccc1OCC)S(C)(=O)=O | 87% | 111% (inactive) | 87% (inactive) | 112% (inactive) | 98.1% (inactive) | 7.5% (inactive) | 90.6% | 98.1% | -0.13% (inactive) | -2.33% (inactive) |
| Clc1ccc(Cn2ncc3c(NCc4cccnc4)ncnc32)cc1 | 77.5% | 86% (inactive) | 77.5% (inactive) | 90.5% (inactive) | 92% (inactive) | -4.09% (inactive) | 96.1% | 92% | -0.53% (inactive) | 3.77% (inactive) |
| Cc1ccc(O)c(C(CC(=O)N2CCCC2)c2ccccc2)c1 (stereo not given) | 89% | 101% (inactive) | 89% (inactive) | 92.4% (inactive) | 94.8% (inactive) | 12.3% (inactive) | 82.5% | 94.8% | -0.38% (inactive) | -6.83% (inactive) |

| SMILES | viability [1] | Her2 level [2] | viability [3] | viability [4] | viability [5] | differential viability (reversal) ([6]; H69AR cells + 2 uM doxorubicin) | viability [6, 9] | viability [6, 10] | inhibition [7] | inhibition [8] |
| --- | --- | --- | --- | --- | --- | --- | --- | --- | --- | --- |
| O=C(CCc1ccccc1)Nc1ccncc1 | 110% | 119% (inactive) | 110% (inactive) | 103% (inactive) | 97.8% (inactive) | 5.17% (inactive) | 92.6% | 97.8% | 0.65% (inactive) | -5.33% (inactive) |
| Cc1ccc(-c2noc(CCC(=O)NCCc3ccccc3Cl)n2)cc1 | 77.5% | 90% (inactive) | 77.5% (inactive) | 103% (inactive) | 99.6% (inactive) | 12% (inactive) | 87.7% | 99.6% | -3.29% (inactive) | -5.17% (inactive) |
| COc1ccc2c(c1)cc(C(=O)O)n2C | 92.5% | 73% (inactive) | 92.5% (inactive) | 102% (inactive) | 98.7% (inactive) | 8.84% (inactive) | 89.9% | 98.7% | -5.39% (inactive) | -5.67% (inactive) |
| CCN(CC)S(=O)(=O)c1ccc(N2CCCC2)c(C(=O)OCC(=O)/C(C#N)=C(\C)N)c1 | 91% | 92.5% (inactive) | 91% (inactive) | 66.7% (inactive) | 82.6% (inactive) | -11.1% (inactive) | 93.7% | 82.6% | -6.4% (inactive) | 1.97% (inactive) |
| CC(C(=O)N1CCCCC1)n1sc2ccccc2c1=O (stereo not given) | 119% | 102% (inactive) | 119% (inactive) | 88% (inactive) | 87.4% (inactive) | 3.18% (inactive) | 84.3% | 87.4% | -1.71% (inactive) | 11.4% (inactive) |
| Cc1nc2sc(C(c3cccc(F)c3)N3CCOCC3)c(O)n2n1 (stereo not given) | 117% | 93.5% (inactive) | 117% (inactive) | 90.8% (inactive) | 94.7% (inactive) | 7.72% (inactive) | 87% | 94.7% | -4.79% (inactive) | -3.65% (inactive) |
| CCOC(=O)C1=C(O)CCn2c1nc1ccccc12 | 122% | 116% (inactive) | 122% (inactive) | 101% (inactive) | 101% (inactive) | 17.7% (inactive) | 83.6% | 101% | -8.9% (inactive) | 0% (inactive) |
| Cn1c(=O)c2c(nc(CN3CCCCC3)n2CCc2ccccc2)n(C)c1=O | 87% | 107% (inactive) | 87% (inactive) | 111% (inactive) | 91.9% (inactive) | -1.94% (inactive) | 93.9% | 91.9% | 2.27% (inactive) | 13.8% (inactive) |
| O=C(O)CCCCCNc1nc(=S)[nH]c2ccccc12 | 107% | 99% (inactive) | 107% (inactive) | 99.7% (inactive) | 89.3% (inactive) | 10.3% (inactive) | 79% | 89.3% | -5.92% (inactive) | -1.59% (inactive) |
| CCOC(=O)C(NC(C)=O)(NS(=O)(=O)c1ccccc1)C(F)(F)F (stereo not given) | 122% | 101% (inactive) | 122% (inactive) | 101% (inactive) | 100% (inactive) | 5.89% (inactive) | 94.2% | 100% | -4.16% (inactive) | 1.59% (inactive) |
| O=C(c1c(F)cccc1F)N(Cc1ccccn1)C1CCCC1 | 78% | 108% (inactive) | 78% (inactive) | 106% (inactive) | 93.6% (inactive) | 4.68% (inactive) | 88.9% | 93.6% | 3.6% (inactive) | 26.3% (inactive) |
| CC(C)CCn1c(=O)c2ccccc2n2c(CN(C)Cc3ccccc3)nnc12 | 83.5% | 100% (inactive) | 83.5% (inactive) | 70.3% (inactive) | 84.4% (inactive) | 72.3% (active) | 12.1% | 84.4% | -6.08% (inactive) | 11.3% (inactive) |
| O=C(Cn1ncc2c(=O)oc3ccccc3c21)NCC1CCCO1 (stereo not given) | 104% | 102% (inactive) | 104% (inactive) | 108% (inactive) | 94.8% (inactive) | -7.15% (inactive) | 102% | 94.8% | -3.59% (inactive) | -1.17% (inactive) |
| C=CCOC(=O)C1=C(C)OC(N)=C(C#N)C1c1ccc2c(c1)OCO2 (stereo not given) | 107% | 90.5% (inactive) | 107% (inactive) | 98.2% (inactive) | 94.5% (inactive) | 7.53% (inactive) | 86.9% | 94.5% | -4.32% (inactive) | -4.44% (inactive) |
| CCOc1cc(C(=O)NCc2nnc(SCC(=O)OC)n2C)cc(OCC)c1OCC | 98% | 85% (inactive) | 98% (inactive) | 104% (inactive) | 95.8% (inactive) | 8.31% (inactive) | 87.5% | 95.8% | -6.84% (inactive) | -2% (inactive) |
